What was measured:
[1] = species on record: Cavia porcellus; assay: In vitro agonistic activity on isolated guinea pig ileum; assay type: functional
How it was run: (§1)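 Longitudinal ileal muscle strips from male guinea pig were held in Krebs-Henseleit (pH 7.4, carbogen) at 37 °C under about 5 mN tension and recorded isometrically. Single agonist concentrations were added, with washout and rest between each. EC50 was read graphically. Emax was expressed as percent of the carbachol maximum. Low-efficacy agents were estimated from pooled curves of at least two experiments.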

[2] = biological target: T1, Muscarinic acetylcholine receptor M3 (Cavia porcellus, UniProt Q8VH26); assay: Compound was evaluated for its binding affinity against Muscarinic acetylcholine receptor M3 in guinea pig parotid gland using (-)-[3H]-QNB as radioligand; assay type: tissue-based
How it was run: (§2)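 Male guinea pig parotid gland homogenate was prepared in 50 mM Na/K phosphate pH 7.4 with 1 mM PMSF (protein ≤0.3 mg/mL). Triplicates were incubated with 2 nM (final) (−)-[3H]QNB at 25 °C for 210 min, with nonspecific binding defined by 10 µM atropine. Samples were separated by centrifugation and counted by scintillation. Ki came from graphical IC50 corrected by the Jacobs method, from 2–3 experiments.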

[3] = species on record: Cavia porcellus; assay: In vitro antagonistic activity on isolated guinea pig urinary bladder; assay type: functional
How it was run: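 Bladder smooth-muscle strips from male guinea pigs (~300 g) in Krebs-Henseleit, pH 7.4, carbogen-gassed, 37 °C, ~5 mN resting tension, stabilized ≥45 min; isometric tension recorded. A control cumulative carbachol curve was run, then washout and ≥15 min rest. A fixed test-compound concentration was incubated 60 min before a second carbachol curve. Carbachol EC50s were read graphically and dose ratios calculated to give KB; 2–8 experiments.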

[4] = species on record: Cavia porcellus; assay: Maximum response relative to that elicited by carbachol in guinea pig ileum was determined; assay type: functional; how it was run: as §1
[5] = biological target: T1, Muscarinic acetylcholine receptor M3; assay: Compound was evaluated for its binding affinity against muscarinic acetylcholine receptor M3 in guinea pig parotid gland using (-)-[3H]-QNB as radioligand; assay type: tissue-based; how it was run: as §2
[6] = biological target: T1, Muscarinic acetylcholine receptor M3; assay: Compound was evaluated for its binding affinity against muscarinic acetylcholine receptor M3 n guinea pig parotid gland using (-)-[3H]-QNB as radioligand; assay type: tissue-based; how it was run: as §2

T1 sequence (Q8VH26 whole entry): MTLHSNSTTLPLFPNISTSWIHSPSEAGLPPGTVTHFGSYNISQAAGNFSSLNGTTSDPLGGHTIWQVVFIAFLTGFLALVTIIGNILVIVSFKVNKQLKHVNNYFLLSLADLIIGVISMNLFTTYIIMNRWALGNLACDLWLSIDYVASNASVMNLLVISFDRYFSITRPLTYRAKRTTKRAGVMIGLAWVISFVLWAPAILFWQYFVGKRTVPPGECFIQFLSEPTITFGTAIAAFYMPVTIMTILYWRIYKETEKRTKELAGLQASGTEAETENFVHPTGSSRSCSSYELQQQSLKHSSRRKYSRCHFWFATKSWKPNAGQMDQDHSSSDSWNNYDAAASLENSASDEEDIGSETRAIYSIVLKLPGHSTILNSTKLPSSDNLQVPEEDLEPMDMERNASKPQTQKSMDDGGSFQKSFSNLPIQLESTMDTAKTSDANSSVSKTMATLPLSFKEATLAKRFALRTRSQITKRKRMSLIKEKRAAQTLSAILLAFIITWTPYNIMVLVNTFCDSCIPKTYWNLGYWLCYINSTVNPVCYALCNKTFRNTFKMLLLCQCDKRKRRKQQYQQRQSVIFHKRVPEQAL

Structure (SMILES)	EC50 [1] [µM]	Ki [2] [µM]	Kb [3] [µM]	Emax [4] [%]	Ki [5] [µM]	Ki [6] [µM]	EC50 [3] [µM]
C[C@H]1C[C@@]2(CO1)CN1CCC2CC1	150	26	30	25			
C[C@@H]1OC[C@@]2(CN3CCC2CC3)O1	17		13	24	25		
CC1(C)OCC2(CN3CCC2CC3)O1 (stereo not given)	22		41	14		39	
C[N+](C)(C)CCOC(N)=O [CARBACHOL]	0.17			100			1.7
C[C@@H]1C[C@@]2(CO1)CN1CCC2CC1	12		19	7	33		
C1OCC2(CN3CCC2CC3)O1 (stereo not given)	100		122	45	86		
C[C@@H]1CC[C@@]2(CN3CCC2CC3)O1	30	78	90	20			
C[C@H]1CC[C@@]2(CN3CCC2CC3)O1	12		93	29	35		
C[C@H]1OC[C@@]2(CN3CCC2CC3)O1	6		4.8	91	15		

Source: ChEMBL document CHEMBL1126289, “Analogues of the muscarinic agent 2'-methylspiro[1-azabicyclo[2.2.2]octane-3,4'-[1,3]dioxolane]: synthesis and pharmacology” (J Med Chem, 1992)
